Results collected from several papers.
Lines come from different studies, so protocols differ.
Cell line: A549
Effect on: cell growth or viability

`Cc1cc(C)cc(NC(=O)Nc2nc3cc(-c4ccc5ncn(Cc6ccccc6)c(=O)c5c4)ccc3s2)c1` has an IC50 of > 20 µM (MTT; 72 h).
For `O=c1c2cc(Cl)cc(Cl)c2nc(NNc2cccc(Cl)c2)n1-c1ccccc1`, the IC50 was > 200 µM (MTT; 48 h).
`C/C(=N\C(=S)/N=C(\C)c1c(O)c2ccccc2oc1=O)c1c(O)c2ccccc2oc1=O` gave an IC50 of 6.66 µM (MTT; 48 h).
For `COc1ccc(CNc2ccc(C(=O)O)cc2)cc1OC`, the IC50 was > 100 µM (resazurin; 72 h).
With `COc1ccc(NC(=S)N/N=C/c2ccc(N3CCC(O)CC3)cc2)cc1` the IC50 was 5.2 µM (MTT; 24 h).
The IC50 of `CCCCCC(=O)Nc1ccc(-c2ccc3ncn(CCC)c(=O)c3c2)cn1` is reported as 0.17 µM (CCK-8; 72 h).
`O=C(O)c1ccc(NCc2cc(Br)ccc2O)cc1` gave an IC50 of > 100 µM (resazurin; 72 h).
For `CC(C)CCn1cnc2ccc(-c3ccc4sc(NC(=O)Nc5ccc(F)cc5)nc4c3)cc2c1=O`, the IC50 was 2.39 µM (MTT; 72 h).
`CCCCCC(=O)Nc1ccc(-c2ccc3ncn(CC4CC4)c(=O)c3c2)cn1` gave an IC50 of 0.25 µM (CCK-8; 72 h).
`N=C(N)c1ccc(OCCCCCOc2ccc(C(=N)N)cc2)cc1` has an IC50 of 12.8 µM (ATP luminescence; 72 h).
`CCCCn1cnc2ccc(-c3ccc(NC(=O)Nc4ccc(C(F)(F)F)cc4)nc3)cc2c1=O` gave an IC50 of > 10 µM (CCK-8; 72 h).
The IC50 of `Fc1ccc(NC(=S)N/N=C/c2cccc3cc4ccccc4nc23)cc1` is reported as > 50 µM (MTT; 48 h).
`CCCn1cnc2ccc(-c3ccc(N4CCCCCCC4=O)nc3)cc2c1=O` has an IC50 of > 10 µM (CCK-8; 72 h).
`CC(=NNC(=O)c1cc(-c2ccccc2)n(-c2ccc(S(N)(=O)=O)cc2)n1)c1ccc(C)cc1` gave an IC50 of 11.1 µM (fluorescence; 48 h).
`CCCCC(=O)Nc1ccc(-c2ccc3ncn(CC#N)c(=O)c3c2)cn1` gave an IC50 of > 10 µM (CCK-8; 72 h).
`COc1cc(C2C3=C(Nc4nc(SC)[nH]c(=O)c42)c2ccccc2C3=O)ccc1O` (centres unmarked) has an IC50 of > 1000 µM (MTT; 72 h).
For `COc1ccc(C(=O)Nc2nc3cc(-c4ccc5ncn(Cc6ccccc6)c(=O)c5c4)ccc3s2)cc1`, the IC50 was > 20 µM (MTT; 72 h).
For `CCCCC(=O)Nc1ccc(-c2ccc3ncn(C4CC4)c(=O)c3c2)cn1`, the IC50 was > 10 µM (CCK-8; 72 h).
For `NNc1nc2ccc(Br)cc2c(=O)n1-c1ccc(F)cc1`, the IC50 was 63.9 µM (MTT; 48 h).
The IC50 of `OC1CCN(c2ccc(/C=N/NC(=S)Nc3cccc(Cl)c3Cl)cc2)CC1` is reported as 0.58 µM (MTT; 24 h).
The IC50 of `CC1=CC(=O)c2ccccc2C1=O` is reported as 55.6 µM (MTT).
The IC50 of `CCCCn1cnc2ccc(-c3ccc(NC(=O)NCc4ccccc4)nc3)cc2c1=O` is reported as 0.38 µM (CCK-8; 72 h).
For `Cc1cc(NS(=O)(=O)c2ccc(NC(=O)/C(C#N)=C/c3ccc(N4CCCC4)cc3)cc2)no1`, the IC50 was 180 µM (MTT; 48 h).
